The subject of one assay is Saccharomyces cerevisiae. Nature of the assay: Inhibition of Saccharomyces cerevisiae SM3614 Ras converting enzyme 1 Ste24 mutant at 100 uM after 60 mins by fluorescence based proteolysis assay. In short, it runs like this: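 Membranes enriched for yeast Ste24p (plasmid pSM1282 in SM3614, ste24Δ rce1Δ), 0.25 mg/mL final in 100 mM HEPES pH 7.5, 5 mM MgCl2. Pretreated 15 min at 30 °C with 100 µM compound, then 20 µM ABz-KSKTKC(farnesyl)VIQL added. Fluorescence 320/420 nm read every 30–60 s for 60 min at 30 °C. Initial velocities give % activity vs DMSO. At least 4 replicates.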

Assay [1] has as its target T1, CAAX prenyl protease 2 (Saccharomyces cerevisiae S288c) (UniProt Q03530).
T1 sequence (whole entry): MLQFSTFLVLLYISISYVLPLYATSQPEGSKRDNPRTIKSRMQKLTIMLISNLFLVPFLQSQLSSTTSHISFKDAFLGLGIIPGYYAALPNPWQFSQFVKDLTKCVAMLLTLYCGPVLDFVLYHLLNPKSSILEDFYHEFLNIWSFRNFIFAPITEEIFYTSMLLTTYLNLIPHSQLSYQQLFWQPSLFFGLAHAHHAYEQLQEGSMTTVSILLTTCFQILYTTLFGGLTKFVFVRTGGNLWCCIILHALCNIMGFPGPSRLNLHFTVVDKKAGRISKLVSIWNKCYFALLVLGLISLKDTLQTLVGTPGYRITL
Nature of the assay: Inhibition of Saccharomyces cerevisiae SM3614 Ras converting enzyme 1 at 100 uM after 60 mins by fluorescence based proteolysis assay. In short, it runs like this:
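Membranes enriched for yeast Rce1p (plasmid pWS479 in SM3614, ste24Δ rce1Δ), 0.25 mg/mL final in 100 mM HEPES pH 7.5, 5 mM MgCl2. Pretreated 15 min at 30 °C with 100 µM compound, then 20 µM quenched ABz-KSKTKC(farnesyl)QLIM added. Fluorescence 320/420 nm read every 30–60 s for 60 min at 30 °C. Initial velocities give % activity vs DMSO. At least 4 replicates.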

The structures appear in SMILES notation. The source made the active and inactive calls. The calls are words filed in the database; no cut-off is given here.

Consider `N=C(N)NCCC[C@H](NC(=O)[C@H](Cc1ccccc1)NC(=O)OCc1ccccc1)C(=O)COC(=O)c1ccccc1`, for which the result (in the assay with Saccharomyces cerevisiae; in assay [1]) was Active.

On to `CC(C)(C)OC(=O)NCCCC[C@H](NC(=O)[C@H](Cc1ccccc1)NC(=O)OCc1ccccc1)C(=O)CBr`, for which the outcome (in the assay with Saccharomyces cerevisiae; in assay [1]) was inactive.

On to `C[C@H](NC(=O)[C@H](Cc1ccccc1)NC(=O)OCc1ccccc1)C(=O)COC(=O)c1c(C(F)(F)F)cccc1C(F)(F)F`, for which the outcome (with Saccharomyces cerevisiae; in assay [1]) was Active.

For the molecule `Cc1ccc(C(=O)OCC(=O)[C@H](C)NC(=O)[C@H](Cc2ccccc2)NC(=O)OCc2ccccc2)cc1`, the outcome (with Saccharomyces cerevisiae; in assay [1]) was Active.

For the molecule `Cc1ccc(C(=O)OCC(=O)[C@H](CCCNC(=N)N)NC(=O)[C@H](Cc2ccccc2)NC(=O)OCc2ccccc2)cc1`, the outcome (in the assay with Saccharomyces cerevisiae; in assay [1]) was Active.

As for `CC(=O)N[C@@H](Cc1ccc(O)cc1)C(=O)N[C@@H](Cc1ccccc1)C(=O)N[C@@H](CCCNC(=N)N)C(=O)COC(=O)c1c(C)cccc1C`, the outcome (in the assay on Saccharomyces cerevisiae; in assay [1]) was inactive.

As for `C[C@H](NC(=O)[C@H](Cc1ccccc1)NC(=O)OCc1ccccc1)C(=O)COC(=O)c1ccccc1`, the result (in the assay with Saccharomyces cerevisiae; in assay [1]) was Active.

Consider `COc1ccc(C(=O)OCC(=O)[C@H](CCCNC(=N)N)NC(=O)[C@H](Cc2ccccc2)NC(=O)OCc2ccccc2)cc1`, for which the result (with Saccharomyces cerevisiae; in assay [1]) was Active.

With `N=C(N)NCCC[C@H](NC(=O)[C@H](Cc1ccccc1)NC(=O)OCc1ccccc1)C(=O)COC(=O)c1ccc([N+](=O)[O-])cc1`, the outcome (with Saccharomyces cerevisiae; in assay [1]) was Active.

For the molecule `Cc1cc(C)c(C(=O)OCC(=O)[C@H](CCCNC(=N)N)NC(=O)[C@H](Cc2ccccc2)NC(=O)OCc2ccccc2)c(C)c1`, the result (in the assay on Saccharomyces cerevisiae; in assay [1]) was Active.

Consider `Cc1cc(C)c(C(=O)OCC(=O)[C@H](C)NC(=O)[C@H](Cc2ccccc2)NC(=O)OCc2ccccc2)c(C)c1`, for which the outcome (in the assay with Saccharomyces cerevisiae; in assay [1]) was Active.

As for `Cc1cccc(C)c1C(=O)OCC(=O)[C@H](C)NC(=O)[C@H](Cc1ccccc1)NC(=O)OCc1ccccc1`, the outcome (with Saccharomyces cerevisiae; in assay [1]) was Active.

On to `Cc1cccc(C)c1C(=O)OCC(=O)[C@H](CCCNC(=N)N)NC(=O)[C@H](Cc1ccccc1)NC(=O)OCc1ccccc1`, for which the outcome (in the assay with Saccharomyces cerevisiae; in assay [1]) was Active.

As to `NCCCC[C@H](NC(=O)[C@H](Cc1ccccc1)NC(=O)OCc1ccccc1)C(=O)O`, the result (with Saccharomyces cerevisiae; in assay [1]) was inactive.

In the case of `COc1ccc(C(=O)OCC(=O)[C@H](C)NC(=O)[C@H](Cc2ccccc2)NC(=O)OCc2ccccc2)cc1`, the outcome (with Saccharomyces cerevisiae; in assay [1]) was Active.

For `CC(C)(C)OC(=O)NCCCC[C@H](NC(=O)[C@H](Cc1ccccc1)NC(=O)OCc1ccccc1)C(=O)O`, the result (in the assay on Saccharomyces cerevisiae; in assay [1]) was inactive.

As to `CC(=O)NC(Cc1ccc(O)cc1)C(=O)N[C@@H](Cc1ccccc1)C(=O)NCC(=O)COC(=O)c1c(C)cccc1C` (single isomer, unassigned), the result (in the assay with Saccharomyces cerevisiae; in assay [1]) was inactive.

As to `C[C@H](NC(=O)[C@H](Cc1ccccc1)NC(=O)OCc1ccccc1)C(=O)COC(=O)c1ccc([N+](=O)[O-])cc1`, the outcome (with Saccharomyces cerevisiae; in assay [1]) was Active.

As for `N=C(N)NCCC[C@H](NC(=O)[C@H](Cc1ccccc1)NC(=O)OCc1ccccc1)C(=O)COC(=O)c1c(C(F)(F)F)cccc1C(F)(F)F`, the outcome (in the assay with Saccharomyces cerevisiae; in assay [1]) was Active.

For the origin of these results see ChEMBL document CHEMBL1221339, “Modulation of the inhibitor properties of dipeptidyl (acyloxy)methyl ketones toward the CaaX proteases” (Bioorg Med Chem, 2010).
